Test: Toxicity liver stage against HepG2, at 10uM
Type: cell-based
Parameters: test concentration 10 uM, cell line HepG2-A16-CD81EGFP
Settings: human, HepG2-A16-CD81EGFP cells; read-out: INHIBITION
How it was run: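 Uninfected HepG2-A16-CD81EGFP cells, 3 × 10^3 per well, 1536-well, plated on prespotted compound at 10 μM final, parasite-free screening media added to match infected plates; puromycin 10 μM positive, DMSO 0.5% negative; run in parallel with 48 h PbLuc assay at 37 °C, 5% CO2; viability by CellTiter-Glo luminescence, normalized to controls.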

Row | SMILES | cytotoxicity at 10 µM [%]
1 | CC(C)(C)n1ncc2c(=O)n(CC(=O)NCc3ccccc3Cl)cnc21 | -9.03
2 | CC(C)(C)C(=O)N1C[C@@H](F)[C@@H](OCc2nc3ccccc3o2)C1 | 3.33
3 | FC(F)(F)c1ccc2nc([C@H]3CCN(C4CCCCC4)C3)[nH]c2c1 | -0.668
4 | CC(C)n1ncc2c1NC(=O)CC21C(=O)Nc2c(Cl)ccc(Cl)c21 (stereo not given) | 1.19
5 | O=C(Nc1nc2c(s1)CN(S(=O)(=O)C1CC1)CC2)c1ccc(Cl)s1 | 21.3
6 | Cn1cc(S(=O)(=O)NCCc2ccsc2)cn1 | 5.26
7 | CC(=O)NCC(=O)N1Cc2cc(-c3cc[nH]n3)ccc2C1c1cnco1 (stereo not given) | 13.5
8 | O=C(c1cnccn1)N1CC[C@H]2[C@H]1CCN2S(=O)(=O)C1CC1 | -168
9 | O=C(c1cc(F)cc(F)c1)N1CCC2(CC1)CC2 | 5.04
10 | O=C(c1nn[nH]c1Nc1ccc(Cl)cc1)N1CCCCCC1 | 34.5
11 | Cc1cccc(CN2CCCC2c2cccc(Nc3nccs3)n2)c1 (stereo not given) | 0.81
12 | CC1CCN(c2ncc(-c3ccccc3F)c(-c3nccn3C)n2)CC1 | 27.1
13 | CCN(CC)S(=O)(=O)N1CC[C@H](c2ccccc2)[C@@H]2[C@H]1CCCCN2C | 3.74
14 | Nc1cc(-c2cccs2)nn(CC(=O)N2CCc3ccccc32)c1=O | -10
15 | c1cnc(N2CCCC(c3cc4cccnc4[nH]3)C2)nc1 (stereo not given) | -9.42
16 | CSc1ccc(CN2CCCC3(CNC(=O)c4ccccc4O3)C2)cc1 (stereo not given) | 3.52
17 | Cc1cc(C)c2cc(CNC3CCCCC3)c3nn(C)c(=O)n3c2c1 | -4.55
18 | COc1ccc(C2Nc3cc(Cl)ccc3C3=NCCN32)cc1OC (stereo not given) | 1.05
19 | COC(=O)CC(NC(=O)c1cccc(CS(C)(=O)=O)c1)c1cccs1 (stereo not given) | -44.8
20 | O=C(O)c1ccc(S(=O)(=O)Nc2cnn(CC(F)(F)F)c2)cc1 | -7.52
21 | CCN1CCOC(CNCc2ccc(C)s2)C1 (stereo not given) | 2.35
22 | COc1cccc(-c2ccc(CNC(=O)c3ccc(=O)n(C)c3)cc2)c1 | 22.3

Row | SMILES | cytotoxicity at 10 µM [%]
23 | c1cc(N2CCC(CN3CCOCC3)CC2)c2sccc2n1 | 10.8
24 | CCc1cnc(CNC(=O)NCCc2ccc(O)cc2)s1 | 2.31
25 | Cc1cc(C)c(CNC(=O)NCCNc2cnccn2)c(=O)[nH]1 | -43.6
26 | COc1ncc(NCc2ccc(Cl)c(Cl)c2)cc1C(N)=O | 32.7
27 | CC(NC(=O)CN1CCN(c2ccncc2Cl)CC1)c1ccco1 (stereo not given) | -6.02
28 | COCCNc1ccccc1CNC(=O)NCc1nc(C)c(C)s1 | 5.75
29 | O=C(c1cnc(OCC(F)(F)F)c(Cl)c1)N1CCc2ccc(O)cc2C1 | -5.38
30 | Cc1cnn(Cc2cc(F)ccc2F)c1NC(=O)CNC(=O)C1CC1 | 2.3
31 | Cc1n[nH]c(C)c1C1COCCN1c1ncnc2sccc12 (stereo not given) | 23.1
32 | Cc1ccc(S(=O)(=O)N2CCCCC(N3CCN(C)CC3)C2)cc1F (stereo not given) | 6.24
33 | C1=C(c2c[nH]c3ncccc23)CCN(Cc2nnc(C3CC3)o2)C1 | 30.7
34 | Cc1cc(NCC2(O)CCOCC2)nc2ccccc12 | -8.98
35 | CCC(Nc1ccc(Oc2ccc(C#N)cc2OC)cc1)C(N)=O (stereo not given) | 65.7
36 | CC(=O)N(CCc1nc(-c2cc(C(N)=O)oc2C)cs1)C(C)C | 0.988
37 | CNC(=O)CCN1CCCCCC1c1ccc(C)o1 (stereo not given) | -10.2
38 | O=C(c1cc[nH]n1)N(Cc1ccccc1)CC1CCC1 | -6.74
39 | COCCN1CCC(CNC(=O)c2cc(Cl)c[nH]2)CC1 | 5.2
40 | CCC(C(=O)Nc1ccc2nc(C)oc2c1)N1CCCC1=O (stereo not given) | -41.9
41 | O=C1NCCN1C1CCN(c2ccnc(-c3ccccc3)n2)CC1 | 36.2
42 | CCOCCCC(=O)Nc1cc(C(N)=O)ccc1N1CCCCC1 | -48
43 | CCN1CCN(CCNc2nc3ccc(C)cc3c(=O)n2C)CC1 | 10.7
44 | CNc1nc(CNC(=O)Nc2ccc(OC(C)C)cc2F)cs1 | 61.2

Row | SMILES | cytotoxicity at 10 µM [%]
45 | Cc1cc(C)n(C2CN(CC(=O)N(C)Cc3ccc(C)o3)C2)n1 | -6.24
46 | CCN1CCN(C)C2(CCN(C(=O)CC(F)(F)F)CC2)C1=O | 0.797
47 | Cc1cccc(S(=O)(=O)N2CCC3(CC2)CC(N(C)C)CO3)c1 (stereo not given) | -126
48 | CC(=O)N1Cc2nc(C(=O)NCCc3cccnc3)oc2C1 | -81.8
49 | CC(C)NC(=O)[C@@H]1CN(Cc2nccs2)C[C@H]2OCC[C@H]21 | -93.5
50 | Cn1cc(N2CC3(CCN(C(=O)c4cccn4C)CC3)OCC2=O)cn1 | -81.1
51 | CC(=O)N1CCC2(CCN(Cc3ccc(Cl)c(C(F)(F)F)c3)CC2)C1 | -81.9
52 | Cc1ncc(-c2ccnc(NCCc3ccc(F)cc3)n2)c(=O)[nH]1 | -7.3
53 | CC(C)Nc1nc2c(s1)C(=O)CN(C(=O)NCc1ccccc1)C2 | 75.6
54 | COc1ccc2nc(CNC(=O)c3cc(C(C)C)no3)[nH]c2c1 | -0.527
55 | CCn1cc(CN2CCCC(COc3ccc(F)cc3)C2)cn1 (stereo not given) | -59.6
56 | CCC(C(=O)N(Cc1ccccn1)C1CCCCC1)n1cccn1 (stereo not given) | -45.3
57 | CCNc1ncc(C(=O)N[C@@H](C)[C@H](O)c2ccccc2)cn1 | -4.71
58 | CC(C)(C)c1cn(C2CCN(C3CCSC3)CC2)nn1 (stereo not given) | -3.99
59 | CCn1cc(CN2CCCC(c3[nH]ncc3-c3ccc(C)cc3)C2)cn1 (stereo not given) | -1.67
60 | CCc1nc(N)nc(N(C)Cc2nncn2CCOC)c1C | -6.41
61 | Cc1cccc(N2CCN(CCC(=O)NCc3ccc(C)s3)CC2)c1 | -0.432
62 | COc1ccc(Cl)cc1-n1cnc(CCNC(C)=O)c1 | 2.29
63 | COCCC(=O)NCC1COc2cc(OC)ccc2C1 (stereo not given) | 0.0723
64 | Cc1cc(CNC(=O)CCCN2CCCCC2)n(C)n1 | -10.3
65 | COCC(=O)N1CCCN(Cc2c(C)nc3ccc(Cl)cn23)CC1 | 5.39
66 | CN1CCc2[nH]nc(C(=O)N3CCC4(CCCO4)CC3)c2C1 | -47.1

Row | SMILES | cytotoxicity at 10 µM [%]
67 | Fc1cccc2ncnc(NCCCc3ccncc3)c12 | 7.02
68 | CCN(CCN(C)C)c1nc(CCN)nc2sc(C)c(C)c12 | -1.78
69 | COc1ccc2c(c1)Cc1c-2nc(N)c(C#N)c1C1CCOC1 (stereo not given) | 24.4
70 | CN1CCCC(CCC(=O)N2CCc3sc(C(=O)N(C)C)cc3C2)C1 (stereo not given) | 1.42
71 | CC(C)N1CCC(C(=O)N2CCC(c3ccc(F)cc3)C2)CC1 (stereo not given) | -58.1
72 | NCC1Cc2cc(Oc3cc(F)c(CN4CCCC4)c(F)c3)ccc2O1 (stereo not given) | -8.97
73 | O=C(c1cn(CC(=O)N2CCCC2)c2ccccc12)C1CC1 | 14.2
74 | NC(=O)c1ccccc1-n1cc(-c2cccc(C(=O)O)c2)cn1 | -5.65
75 | Cc1ccsc1CN(CCN(C)C)C(=O)c1cc2ccccc2[nH]1 | -139
76 | CN(CC1CCCCO1)c1nc(-c2cccnc2)nc2c1CCNC2 (stereo not given) | 3.01
77 | CC(=O)N1CCc2c(nc(N(C)C)nc2NCCCn2ccnc2C)C1 | -7.42
78 | CNCc1cn(C2CCN(C(=O)NCc3ccco3)CC2)nn1 | 1.11
79 | COC(=O)Cn1c(C)cc(=O)c2cc(F)ccc21 | 2.63
80 | CCC(NC(=O)C1CCN(S(C)(=O)=O)CC1)c1ccc(OC)cc1 (stereo not given) | -1.82
81 | CCc1cc(N2CCC(n3cc(C(=O)NCC(C)C)nn3)CC2)ncn1 | 41.4
82 | Fc1ccc(CCC2CCCN(Cc3c[nH]cn3)C2)c(F)c1 (stereo not given) | -6.51
83 | COc1ccc(-c2cc[nH]n2)cc1CNC1CCCC1 | -52.8
84 | CO[C@H]1C[C@@H](O)C12CCN(C(=O)CCCOc1ccccc1)CC2 | -2.22
85 | O=C(NCc1cc(N2CCOCC2)ncn1)c1cccc(CO)n1 | -7.76
86 | CC(C)n1ccnc1C1CCCN(c2ccnc3ccccc23)C1 (stereo not given) | 38.4
87 | COC(=O)c1ccc(CNCc2cn(C)nc2C)cc1 | -8.55
88 | Cc1csc(C2CCCCN2C(=O)c2cc(C(C)C)[nH]n2)n1 (stereo not given) | -1.59

Row | SMILES | cytotoxicity at 10 µM [%]
89 | Cn1nccc1C1CCN(CC(=O)NCC2CC2)CC1 | -9.38
90 | O=C(CNCCn1cccn1)NCC1(c2ccccc2)CCC1 | -26.7
91 | O=C(CCCc1cccs1)N1CCC(N2CCNC2=O)CC1 | 2.83
92 | O=C(Cc1ccc2c(c1)CCCC2)NCCc1ccccn1 | 1.9
93 | Cc1ccc(CNCc2ccc(-n3nc(C)cc3C)nc2)cc1 | -0.164
94 | c1ccc2sc(CN3CCOC(Cn4cccn4)C3)nc2c1 (stereo not given) | -10.2
95 | CNS(=O)(=O)c1cccc(CNc2nccc(C(F)(F)F)n2)c1 | 17.2
96 | CC(O)CNCc1ccc(OCc2ccc3c(c2)OCCO3)cc1 (stereo not given) | -4.61
97 | Cc1cc(F)ccc1-c1ccccc1CC1CNCCNC1=O (stereo not given) | 5.08
98 | CCn1cc2c(n1)CN(Cc1nccs1)CC2COCC1CC1 (stereo not given) | 6.07
99 | N#Cc1ccc(N2CCC3(CC2)CC(Oc2cccnc2)CO3)cc1 (stereo not given) | 50.9
100 | Cn1cc(CNC2CCC(O)CC2)c(-c2cc3ccccc3o2)n1 (stereo not given) | -48
101 | O=C1[C@@H]2CCN(Cc3ccoc3)C[C@@H]2OCCN1Cc1cccc(F)c1 | -98.2
102 | CCS(=O)(=O)N1CCC2(CC1)CN(CC1CCOC1)c1ccccc12 (stereo not given) | -85.9
103 | COc1cc(N2C[C@@H]3COC[C@]3(COc3ncccc3F)C2)ncn1 | -67.5
104 | O=S(=O)(c1cccs1)N1CC[C@@H](O)[C@@H]1Cc1ccncc1 | -72.8
105 | CCN(CC)Cc1cn2c(n1)CN(C(=O)Cc1ccsc1)CC2 | -143
106 | CC(C)N(C)Cc1cn2c(n1)CN(C(=O)Cc1ccccc1)CC2 | -135
107 | Cc1noc(C)c1CN1CC[C@@H](OCC2CC2)[C@@H](Cc2ccccc2)C1 | 11.5
108 | Cc1ccc(CN2CCn3cc(CN4CCN(C)CC4)nc3C2)cc1 | -125
109 | CCOc1cc(C=Cc2ncc(C(=O)NC)s2)ccc1OC | -0.58
110 | CCOc1c(Br)cc(C2c3c(n[nH]c3C)N=C3COC(=O)C32)cc1OC (stereo not given) | 47.1
